Compound activity as filed in PubChem BioAssay.
tim10-1 inh: growth inhibitors of tim10-1 mutant yeast, primary screen, luminescence, uHTS | S. cerevisiae tim10-1 ts strain growth, BacTiter-Glo, 24 h | inhibition, % at 20 µM | hit rate 2.2% among 330,000 | AID 463190, 2010;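 active = inhibition of at least 40%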;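 note: mutant grown at 25 °C; 0% = DMSO wells with yeast and 100% = wells holding no yeast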
tim23-1 inh: growth inhibitors of tim23-1 mutant yeast, primary screen, luminescence, uHTS. S. cerevisiae tim23-1 growth, BacTiter-Glo luminescence, 24 h. inhibition, % at 20 µM. hit rate 1.3% among 330,000;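 active = growth inhibition of the mutant yeast at or above 50%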;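 note: temperature-sensitive mutant grown at 25 °C; plate controls were DMSO-treated mutant yeast for no effect and medium wells lacking yeast for full effect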
XBP1 UPR activ: activators of adaptive XBP1 UPR arm, primary screen, cell-based, CHO-XBP1 luciferase reporter, luminescence, uHTS; IRE1-XBP1 UPR activation; percent of tunicamycin response, DMSO as zero; activation, % at 20 µM; hit rate 0.33% among 330,000;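 active = versus positive control, 20 µM dose yields 30% or more activation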;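 note: 100% = tunicamycin at 10 µg/mL and 0% = DMSO only wells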
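incubation = overnight seeding at 37 °C, 6 h compound treatment at 37 °C | assay system = CHO-XBP1 cells stably carrying IRE1-XBP1-driven luciferase reporter | input = 1000 cells per well | detection = luciferase luminescence | dosing = single point, 20 µM final compound, 1% DMSO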
TIM10 inh: growth inhibitors of isogenic TIM10 control yeast, primary screen, counter-screen for tim10-1 yeast inhibitor project, luminescence, uHTS | inhibition, % at 10 µM | hit rate 1.4% among 330,000 | S. cerevisiae TIM10 strain growth, BacTiter-Glo luminescence, 24 h;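 active = inhibition of 40% or more at the single tested concentration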;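 note: wild-type TIM10 isogenic control strain grown at permissive 25 °C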
CHOP UPR activ: activators of apoptotic CHOP UPR arm, primary screen, cell-based, CHO-CHOP luciferase reporter, luminescence, uHTS; UPR activation; percent of tunicamycin response over DMSO baseline; activation, % at 10 µM; hit rate 0.34% among 330,000;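 active = at 10 µM dose, activation of 40% or more, normalized to positive control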;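 note: 100% = tunicamycin at 10 µg/mL and 0% = DMSO alone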
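Test system: CHO-CHOP cells, stable luciferase reporter of PERK-eIF2a-CHOP signalling | Quantity: 500 CHO-CHOP cells per well | Buffer or medium: F12 plus 10% serum | Compound dosing: 10 µM single point, 0.5% DMSO | Schedule: 6 h compound treatment, 37 °C | Signal: Luciferase luminescence | Control set: Tunicamycin high control, DMSO low control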
tim10-1 conf: growth inhibitors of tim10-1 mutant yeast, confirmation, single concentration, luminescence, S. cerevisiae; shares compounds with tim10-1 inh; S. cerevisiae tim10-1 ts strain growth, BacTiter-Glo, 24 h; inhibition, % at 20 µM; hit rate 56% among 7,400; AID 463213, 2010;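 active = inhibition of yeast growth at or above a set limit in either of two repeat tests at 20 µM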;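 note: tim10-1 mutant grown at permissive 25 °C to find synthetic lethal compounds; 0% = DMSO yeast wells and 100% = medium wells without yeast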
TIM10 conf: growth inhibitors of wild-type TIM10 yeast, confirmation, counter-screen for tim10-1 synthetic lethality project, single concentration, luminescence, S. cerevisiae; S. cerevisiae tim10 strain growth, BacTiter-Glo luminescence, 24 h; shares compounds with TIM10 inh; hit rate 63% among 4,600; AID 463215, 2010; inhibition, % at 10 µM;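 active = inhibition of yeast growth at or above a set limit in either of two replicates at 10 µM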;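 note: this counterscreen used the strain with wild-type TIM10; 0% = yeast with DMSO and 100% = medium wells lacking yeast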
Active calls of the source: *; . = no result given. The list is not random: actives were taken first. Their share in the collection is about 3.9%.

SMILES | tim10-1 inh | tim23-1 inh | XBP1 UPR activ | TIM10 inh | CHOP UPR activ | tim10-1 conf | others
O=C(CSc1nc2c(c(=O)[nH]1)CCC2)Nc1cccc(F)c1 | 4.5 | -2.0 | 3.1 | 10.3 | 3.6 | .
CCc1cccc(CC)c1NC(=S)NCCc1c(C)[nH]c2ccc(C)cc12 | 45.3* | 46.4 | 3.4 | 46.4* | 2.6 | 42.5* | TIM10 conf=45.6*
COc1ccccc1N1CCN(C(=O)CCNC(=O)c2ccco2)CC1 | -15.9 | -1.9 | 3.2 | -3.4 | 1.8 | .
CN1C(=O)C(CCC(=O)O)NC1=S (stereo not drawn) | -4.3 | -0.9 | -3.9 | -2.6 | 0.2 | .
CCCn1cnc2cc(NCc3ccc(Br)cc3)ccc21 | 42.7* | 45.3 | 6.1 | 51.6* | 3.1 | 16.6 | TIM10 conf=50.2*
Cc1nnc(Nc2ccc(F)cc2)c2ccccc12 | 11.7 | 5.8 | -2.1 | 10.0 | 1.6 | .
O=C(O)CCN1C(=O)C2C3C=CC(C2C1=O)C1C(=O)N(CCC(=O)O)C(=O)C31 (stereo not drawn) | -9.5 | -0.8 | -5.3 | 4.8 | -0.6 | .
COc1ccc2cc(-c3ccccc3)ncc2c1 | -20.3 | 8.2 | -3.8 | -4.6 | -0.2 | .
COn1c(=O)c(-c2ccccc2)[n+]([O-])c2ccccc21 | 27.5 | 21.6 | -5.6 | 19.3 | -0.3 | .
COC(=O)c1cc(N2C(=O)C3C(C2=O)C2(C)C=CC3(C)O2)ccc1Cl (stereo not drawn) | 53.3* | 18.0 | -2.6 | 82.7* | -0.7 | 75.5* | TIM10 conf=89.7*
O=C1N/C(=C\c2ccc(O)cc2)C(=O)c2ccccc21 | 54.9* | 40.1 | 2.4 | 47.8* | 7.2 | 42.0* | TIM10 conf=35.5*
O=C(NCCNC(=O)c1ccccn1)c1ccc(-c2ccccc2)cc1 | 0.9 | 28.0 | -3.9 | 1.0 | 0.1 | .
CCSc1nnc(NC(=O)c2nc(-c3ccccc3)n(-c3ccccc3)n2)s1 | 54.8* | 49.9 | 0.8 | 50.9* | 1.0 | 52.0* | TIM10 conf=-21.4
CCOc1ccc(N2C(=O)CC(NCCNc3ccc([N+](=O)[O-])cn3)C2=O)cc1 (stereo not drawn) | 53.2* | 11.8 | -2.3 | 5.8 | -0.4 | 28.5*
CCc1ccc(N2CSC3=C(C#N)C(c4cccs4)CC(=O)N3C2)cc1 (stereo not drawn) | 23.4 | 23.6 | 1.1 | 20.1 | 1.1 | .
S=C(NCc1ccco1)Nc1cc(Cl)c(Cl)cc1Cl | 44.1* | 42.8 | 2.0 | 42.3* | 0.7 | 28.4 | TIM10 conf=-20.9
NC(=O)C1CCN(C(=O)c2cc(Cl)c3c(c2)OCCO3)CC1 | 15.5 | 21.1 | -2.7 | 3.0 | -1.0 | .
COc1cc(NC(=O)Cc2ccc(S(=O)(=O)N3CCOCC3)s2)c(OC)cc1Cl | 29.8 | 24.5 | -3.0 | 12.7 | -1.9 | .
O=C(c1ccc([N+](=O)[O-])s1)N1CCN(c2ccccc2)CC1 | 52.6* | 31.4 | -1.2 | 60.1* | -0.7 | 47.2* | TIM10 conf=49.6*
O=S(=O)(NCCSc1ccc(Cl)cc1)c1ccc(F)cc1 | 44.3* | 31.1 | 0.4 | 40.8* | -1.2 | 34.7* | TIM10 conf=11.6
CC(=O)Nc1ccc(C(=O)OCc2ccc(Cl)cc2)cc1 | 48.6* | 28.5 | 3.4 | 50.3* | 0.6 | 48.5* | TIM10 conf=34.9*
COc1ccccc1Cn1c(-c2ccco2)nc2nc3ccccc3nc21 | 30.9 | 11.1 | 2.9 | 28.4 | 4.4 | .
Nc1c(C(=O)NCCc2ccc(Cl)cc2)sc2ccc(S(=O)(=O)N3CCCCC3)cc12 | 43.4* | 41.3 | -0.6 | 44.0* | 1.4 | 34.6* | TIM10 conf=28.4
CCOC(=O)Cn1c(COc2ccccc2OC)[n+](C)c2ccccc21 | -6.5 | 8.1 | -2.1 | 9.8 | -0.3 | .
Cc1ccc(C(C)NC(=S)NC2CCCCC2)c(C)c1 (stereo not drawn) | 41.2* | 17.3 | -6.6 | 17.6 | 0.4 | 7.9
SMILES | tim10-1 inh | tim23-1 inh | XBP1 UPR activ | TIM10 inh | CHOP UPR activ | tim10-1 conf | others
CCOC(=O)c1ccc(NC(=O)CC2C(=O)OCCN2CC)cc1 (stereo not drawn) | 68.4* | 36.9 | 1.4 | 43.7* | 1.8 | 58.8* | TIM10 conf=57.9*
CC(C)(C)c1cnnn1-c1ccc(NC(=O)c2ccc(Br)o2)cc1 | 47.3* | 37.2 | -0.5 | 46.5* | 0.4 | 42.5* | TIM10 conf=39.3*
COc1ccccc1-c1c(C)nn2c(N3CCCCCC3)cc(C)nc12 | 56.1* | 49.1 | -0.6 | 41.5* | -3.0 | 41.0* | TIM10 conf=34.2*
COc1ncnc2c1ncn2CC1COC(C)(C)O1 (stereo not drawn) | 1.7 | 3.1 | -0.2 | 20.9 | -1.2 | .
O=C1Nc2ccccc2/C1=C/c1cccnc1 | 49.0* | 40.0 | -0.6 | 51.2* | -1.0 | 35.5* | TIM10 conf=31.6*
CN(C)CCCNC(CC(=O)Nc1cccc([N+](=O)[O-])c1)C(=O)O (stereo not drawn) | -1.2 | 14.2 | -2.6 | 0.7 | -1.7 | .
CCc1c(C)c2c(C)nn(-c3ccccc3)c2oc1=O | 54.8* | -0.6 | 2.5 | 41.6* | 0.1 | 53.9* | TIM10 conf=20.7
COc1ccccc1N1CCN(C(=O)c2oc3ccc(F)cc3c2C)CC1 | 42.0* | 43.9 | 0.5 | 24.3 | -0.5 | 28.7
O=C(COc1ccccc1F)Nc1ccc(S(=O)(=O)NCc2ccco2)cc1 | 46.2* | 27.6 | -2.0 | 40.1* | -0.9 | 33.1* | TIM10 conf=-16.8
CCN(CC)S(=O)(=O)c1ccc(C(=O)NCC2CCCCC2)cc1 | 12.2 | 30.0 | -0.3 | -5.5 | 0.6 | .
CC1CCN(C(=S)c2ccc(N(C)C)cc2)CC1 | 12.3 | 10.0 | 3.7 | 7.4 | 3.6 | .
COc1cc2c(cc1OC)C(c1ccc(-c3cc(Cl)ccc3Cl)o1)=NCC2 | 45.8* | -2.4 | 4.2 | 45.1* | -1.1 | 43.5* | TIM10 conf=45.5*
CCCCOc1ccc(Nc2cc(Cl)ccc2C(=O)O)cn1 | 52.1* | 34.5 | -3.5 | 41.2* | 0.1 | 26.4 | TIM10 conf=33.6*
Cc1cc(C)c(C)c(S(=O)(=O)N2CCC(C(=O)NCCCN3CCCC3=O)CC2)c1C | 7.6 | 10.1 | 1.3 | 11.4 | -0.2 | .
CCOC(=O)c1sc2nc3c(cc2c1N)COC(C)(C)C3 | 40.1* | 20.1 | 1.4 | 4.2 | 6.1 | 25.6
CC(C)(C)c1ccc(-c2conc2N)cc1 | 55.3* | 46.0 | 1.4 | 42.8* | 4.2 | 41.0* | TIM10 conf=46.8*
